A word on the Kd: it is a measure of binding affinity in units of concentration. Low readings indicate higher affinity, high ones lower affinity.

Square brackets hold non-standard residues; d marks the D form. Peptide text beside a SMILES is read from it. * marks the point of attachment. X1 = CCCCCCCCCCCCCCCC(=O)OC[C@H](COP(=O)(O)OCCNC(=O)CCCc1ccc(N2C(=O)CC(*)C2=O)cc1)OC(=O)CCCCCCCCCCCCCCC; pS = N[C@@H](COP(=O)(O)O)C(=O)O

Here are results for two molecules from publication PMC12343878 (Communications Biology, 2025).

The target in data set [1] is T1, AP2 (UniProt P18484+P62743+P63010+P84092). In words: Equilibrium tensiometry binding analysis.
In data set [2] the target is T1, AP2. The data set can be described thus: SNR low-resolution slab model of membrane-bound AP2 on Langmuir monolayers. It is filed as binding. Conditions: AP2 10 nM. In short, it runs like this:
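Langmuir-trough monolayers held at 25 ± 1 mN/m were measured on the FIGARO reflectometer, then AP2 was injected beneath them to a final bulk concentration of 10 nM. Settings were two incidence angles (0.6°, 3.7°), 7% wavelength resolution and Qz 0.007–0.25 Å−1, with 100% D2O and 8.1% D2O contrasts. The bound protein was fitted as a slab of constant SLD. Fit errors were ±1σ, checked against triplicate measurements.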

Data set [3] has as its target T1, AP2. The data set can be described thus: High-resolution SNR rigid-body modeling of membrane-bound AP2. It is filed as binding. A digest of the protocol: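 Measured on the FIGARO time-of-flight reflectometer at 0.6° and 3.7°, 7% dλ/λ, Qz 0.007–0.25 Å−1, in 100% and 8.1% D2O contrasts. Trough monolayers at 25 ± 1 mN/m were measured before and after AP2 injection into the subphase (final 10 nM). SLD profiles were calculated from energy-minimised open, open+ and closed AP2 models (PDB […], 6qh6, 2vgl) to fit orientation and position. Fractional coverage is given as mean ± SD, n = 256.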

The target in data set [4] is T1, AP2. In words: Fluid-phase tapping-mode AFM of transferred monolayers. Particulars: CD4-presenting monolayers. A digest of the protocol:
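Monolayers were transferred from a Langmuir trough onto glass coverslips by Langmuir–Schaeffer and imaged by fluid-phase tapping-mode AFM. Scans were 5 μm at 256×256 pixels and 1 Hz. A droplet of HKM buffer containing recombinant AP2 was spread and imaged before evaporation. Thickness profiles (n = 10) were Gaussian-fitted to give mean ± SD.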

A short description of data set [5]: SNR of Langmuir lipid monolayers before AP2. It is filed as physicochemical. Particulars: Π0 = 25 ± 0.5 mN/m.
Data set [6] in a line: Surface pressure - area isotherms of PM model membranes. It is filed as physicochemical. Conditions: T = 21 ± 0.5 °C.
The target in data set [7] is CD4 lipo-peptide (di-leucine peptide derived from the phosphorylated cytoplasmic tail of CD4, lipid-conjugated). The data set can be described thus: specular neutron reflectometry.
The target of data set [8] is TGN38 lipo-peptide (Yxxφ-containing peptide derived from the cytoplasmic tail of TGN38, lipid-conjugated). The data set can be described thus: specular neutron reflectometry.
Data set [9] has as its target CD4 lipo-peptide (di-leucine peptide derived from the phosphorylated cytoplasmic tail of CD4, lipid-conjugated). In words: Langmuir trough surface-pressure tensiometry.
In data set [10] the target is TGN38 lipo-peptide (Yxxφ-containing peptide derived from the cytoplasmic tail of TGN38, lipid-conjugated). In words: Langmuir trough surface-pressure tensiometry.

T1 sequence (P63010 1-591): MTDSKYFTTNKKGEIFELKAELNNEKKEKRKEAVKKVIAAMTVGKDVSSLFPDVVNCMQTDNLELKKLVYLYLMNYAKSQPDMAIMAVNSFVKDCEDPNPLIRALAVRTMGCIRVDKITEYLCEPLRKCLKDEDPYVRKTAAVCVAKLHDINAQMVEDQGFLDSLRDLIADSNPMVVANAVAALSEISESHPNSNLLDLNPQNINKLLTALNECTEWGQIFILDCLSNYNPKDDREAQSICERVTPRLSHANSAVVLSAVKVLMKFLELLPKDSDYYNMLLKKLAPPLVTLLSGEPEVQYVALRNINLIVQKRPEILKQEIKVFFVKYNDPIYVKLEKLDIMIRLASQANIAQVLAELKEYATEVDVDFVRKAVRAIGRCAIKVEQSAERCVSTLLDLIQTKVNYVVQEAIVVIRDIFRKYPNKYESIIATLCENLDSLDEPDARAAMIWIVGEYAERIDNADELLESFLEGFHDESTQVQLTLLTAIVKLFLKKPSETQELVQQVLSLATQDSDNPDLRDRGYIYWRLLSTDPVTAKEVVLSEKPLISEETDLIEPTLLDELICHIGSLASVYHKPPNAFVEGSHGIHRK
T1 sequence (P84092 whole entry): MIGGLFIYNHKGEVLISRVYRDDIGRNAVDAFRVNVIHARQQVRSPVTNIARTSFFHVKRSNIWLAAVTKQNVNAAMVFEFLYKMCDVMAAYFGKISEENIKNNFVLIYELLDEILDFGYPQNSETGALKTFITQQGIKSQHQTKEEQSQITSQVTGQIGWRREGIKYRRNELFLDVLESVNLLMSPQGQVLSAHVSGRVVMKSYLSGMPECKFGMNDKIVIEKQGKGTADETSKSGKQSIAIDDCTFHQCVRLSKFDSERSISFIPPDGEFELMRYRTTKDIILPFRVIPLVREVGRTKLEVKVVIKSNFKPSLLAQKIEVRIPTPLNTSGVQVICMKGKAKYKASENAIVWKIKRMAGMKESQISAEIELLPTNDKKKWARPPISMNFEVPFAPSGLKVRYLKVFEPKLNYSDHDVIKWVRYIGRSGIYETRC
T1 sequence (P18484 1-621): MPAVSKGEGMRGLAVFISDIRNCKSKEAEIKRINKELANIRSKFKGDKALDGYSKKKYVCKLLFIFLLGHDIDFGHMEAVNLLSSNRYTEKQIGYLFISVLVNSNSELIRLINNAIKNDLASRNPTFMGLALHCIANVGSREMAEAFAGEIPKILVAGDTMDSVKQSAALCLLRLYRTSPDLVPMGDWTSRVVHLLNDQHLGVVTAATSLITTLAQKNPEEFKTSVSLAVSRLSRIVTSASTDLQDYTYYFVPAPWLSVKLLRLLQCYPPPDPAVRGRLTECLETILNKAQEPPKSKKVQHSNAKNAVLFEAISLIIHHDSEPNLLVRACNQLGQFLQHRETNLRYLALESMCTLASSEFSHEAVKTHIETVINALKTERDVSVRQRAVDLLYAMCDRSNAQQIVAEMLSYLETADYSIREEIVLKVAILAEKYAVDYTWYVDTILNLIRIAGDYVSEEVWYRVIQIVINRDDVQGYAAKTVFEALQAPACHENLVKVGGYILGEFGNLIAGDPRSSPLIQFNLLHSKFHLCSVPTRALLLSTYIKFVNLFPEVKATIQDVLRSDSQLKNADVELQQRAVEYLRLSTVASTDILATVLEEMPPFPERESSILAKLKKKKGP
T1 sequence (P62743 whole entry): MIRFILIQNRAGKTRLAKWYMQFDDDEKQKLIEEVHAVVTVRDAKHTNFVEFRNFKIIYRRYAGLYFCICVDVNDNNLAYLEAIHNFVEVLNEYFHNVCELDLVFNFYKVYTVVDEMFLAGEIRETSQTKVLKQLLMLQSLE
AP2 (recombinant adaptor protein complex 2, hetero-tetramer), sequence (P18484 whole entry): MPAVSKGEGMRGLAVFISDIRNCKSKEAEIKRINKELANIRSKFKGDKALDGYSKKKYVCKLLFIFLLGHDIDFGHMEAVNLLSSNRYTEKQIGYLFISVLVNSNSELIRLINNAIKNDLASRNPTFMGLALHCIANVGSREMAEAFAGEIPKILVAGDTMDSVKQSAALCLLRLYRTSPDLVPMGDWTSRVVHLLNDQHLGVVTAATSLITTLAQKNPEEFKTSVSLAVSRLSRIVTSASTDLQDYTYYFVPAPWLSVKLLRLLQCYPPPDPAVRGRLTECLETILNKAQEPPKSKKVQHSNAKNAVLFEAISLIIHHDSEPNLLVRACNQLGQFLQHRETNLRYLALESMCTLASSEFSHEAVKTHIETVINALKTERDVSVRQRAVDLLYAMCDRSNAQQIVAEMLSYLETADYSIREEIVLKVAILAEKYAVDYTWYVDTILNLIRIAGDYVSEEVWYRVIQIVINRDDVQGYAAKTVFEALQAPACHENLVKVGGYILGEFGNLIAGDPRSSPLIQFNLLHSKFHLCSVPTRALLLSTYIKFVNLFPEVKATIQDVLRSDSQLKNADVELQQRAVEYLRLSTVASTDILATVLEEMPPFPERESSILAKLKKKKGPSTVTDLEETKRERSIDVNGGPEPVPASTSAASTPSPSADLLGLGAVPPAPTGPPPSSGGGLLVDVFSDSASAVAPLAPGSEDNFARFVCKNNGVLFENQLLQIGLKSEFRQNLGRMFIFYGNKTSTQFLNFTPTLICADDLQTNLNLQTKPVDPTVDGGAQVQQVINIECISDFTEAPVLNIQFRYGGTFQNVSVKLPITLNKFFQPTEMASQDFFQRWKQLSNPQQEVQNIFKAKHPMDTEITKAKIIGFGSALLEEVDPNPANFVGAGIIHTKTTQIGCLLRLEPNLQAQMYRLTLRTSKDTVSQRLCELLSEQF
AP2 (recombinant adaptor protein complex 2, hetero-tetramer), sequence (P63010 whole entry): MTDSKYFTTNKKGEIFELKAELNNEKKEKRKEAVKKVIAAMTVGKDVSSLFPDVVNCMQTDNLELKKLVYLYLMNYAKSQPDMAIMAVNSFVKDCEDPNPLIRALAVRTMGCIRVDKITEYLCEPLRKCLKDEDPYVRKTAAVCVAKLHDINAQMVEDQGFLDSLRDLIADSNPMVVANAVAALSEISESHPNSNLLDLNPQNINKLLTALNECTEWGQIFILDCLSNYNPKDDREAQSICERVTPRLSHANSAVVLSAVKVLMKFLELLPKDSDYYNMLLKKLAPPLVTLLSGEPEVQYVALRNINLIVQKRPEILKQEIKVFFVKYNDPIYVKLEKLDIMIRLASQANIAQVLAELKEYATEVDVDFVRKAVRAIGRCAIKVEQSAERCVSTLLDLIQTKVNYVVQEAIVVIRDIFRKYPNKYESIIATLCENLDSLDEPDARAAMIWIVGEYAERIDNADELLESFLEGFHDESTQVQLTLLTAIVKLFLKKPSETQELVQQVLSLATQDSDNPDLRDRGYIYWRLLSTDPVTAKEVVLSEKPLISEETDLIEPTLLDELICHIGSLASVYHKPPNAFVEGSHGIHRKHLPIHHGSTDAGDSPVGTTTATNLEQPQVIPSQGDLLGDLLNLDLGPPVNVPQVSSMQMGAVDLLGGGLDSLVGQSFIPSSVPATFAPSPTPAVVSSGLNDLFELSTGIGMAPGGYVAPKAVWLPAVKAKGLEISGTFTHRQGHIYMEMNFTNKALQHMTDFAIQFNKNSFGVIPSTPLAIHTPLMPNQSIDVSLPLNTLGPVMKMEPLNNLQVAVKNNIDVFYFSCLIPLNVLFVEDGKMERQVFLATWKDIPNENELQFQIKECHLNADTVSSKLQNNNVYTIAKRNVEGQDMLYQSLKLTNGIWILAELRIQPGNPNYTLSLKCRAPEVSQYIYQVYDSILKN
AP2 (recombinant adaptor protein complex 2, hetero-tetramer), sequence (P84092 whole entry): as the sequence (P84092 whole entry) above
AP2 (recombinant adaptor protein complex 2, hetero-tetramer), sequence (P62743 whole entry): as the sequence (P62743 whole entry) above

Turning to `CCCCCCCCCCCCCCCC(=O)OC[C@H](COP(=O)(O)OCCNC(=O)CCCc1ccc(N2C(=O)CC(SC[C@H](N)C(=O)N[C@@H](Cc3c[nH]cn3)C(=O)N[C@@H](CCCNC(=N)N)C(=O)N[C@@H](CCCNC(=N)N)C(=O)N[C@@H](CCCNC(=N)N)C(=O)N[C@@H](CCC(N)=O)C(=O)N[C@@H](C)C(=O)N[C@@H](CCC(=O)O)C(=O)N[C@@H](CCCNC(=N)N)C(=O)N[C@@H](CCSC)C(=O)N[C@@H](COP(=O)(O)O)C(=O)N[C@@H](CCC(N)=O)C(=O)N[C@H](C(=O)N[C@@H](CCCCN)C(=O)N[C@@H](CCCNC(=N)N)C(=O)N[C@@H](CC(C)C)C(=O)N[C@@H](CC(C)C)C(=O)N[C@@H](CO)C(=O)N[C@@H](CCC(=O)O)C(=O)N[C@@H](CCCCN)C(=O)O)[C@@H](C)CC)C2=O)cc1)OC(=O)CCCCCCCCCCCCCCC` (stereo partly drawn) [CD4] (H-C(X1)HRRRQAERM[pS]QIKRLLSEK-OH; N-terminus and C-terminus assumed), the “change in lateral pressure ΔΠ∞ on addition of cargo” value at AP2 [1] (AP2, Π0 = 25 mN/m, vs PtdIns(4,5)P2-only) is given as “further increases in lateral pressure”. For the same molecule, the “AP2 concentration above which biphasic binding behavior is observed” value at AP2 [1] (cargo-presenting monolayer vs PtdIns(4,5)P2-only) is more than 10 nM. On AP2 [2], the “total thickness of membrane-bound AP2” value is listed as 84 ± 6 Å. The “surface coverage of AP2” value at AP2 [3] (open AP2 conformation) is given as 24%. Further, the “distance of AP2 center-of-mass to membrane head group” value on AP2 [3] (open AP2 conformation (2xa7)) was determined as 10 ± 4 Å. In addition, at AP2 [4], the “increment of bright spots' thickness after AP2” value is listed as “A similar increment was also found”. Further, the “location of cargo peptides in monolayer” value in data set [5] is on record as “confined to the headgroups layer”. Also, in [6], the “effect on liquid expanded (LE) phase” value is reported as “did not alter the existence of the LE phase”.
Take “AP2 (recombinant adaptor protein complex 2, hetero-tetramer) (from UniProt P18484 1-938; P63010 1-937; P84092 1-435; P62743 1-142)”: the surface coverage of AP2 on the monolayer (with PtdIns(4,5)P2) in data set [7] was determined as 24%. The surface coverage of AP2 on the monolayer (with PtdIns(4,5)P2) in data set [8] stood at 51%. In data set [9], the Kd came out at 0.075 µM; the apparent koff (combined cargo and PtdIns(4,5)P2 binding, monolayer) amounted to 0.00012 s⁻¹; the overall Kd (monolayer with cargo and PtdIns(4,5)P2, 35 mN/m) worked out at 0.093 µM; the residence time (1/koff) on the monolayer with PtdIns(4,5)P2 stood at 8330 s. Besides, in [10], the Kd from kinetics (monolayer with cargo and PtdIns(4,5)P2) came to 0.012 µM; the overall Kd (monolayer with cargo and PtdIns(4,5)P2) was 0.015 µM; the overall Kd (monolayer with cargo and PtdIns(4,5)P2, 35 mN/m) is 0.064 µM; the residence time (1/koff) on the monolayer with PtdIns(4,5)P2 is 5560 s.
